Experiments:
[1] = tested on: ABA-induced stress-related genes; test: Quantitative RT-PCR of ABA-induced genes in seedlings; type: in vivo, Arabidopsis thaliana; conditions: 50 μM, 6 h
[2] = tested on: Col-0 plants rosette leaves; test: Water loss; type: in vivo, Arabidopsis thaliana; conditions: one-month-old Col-0 plants, 50 μM spray, compared with DMSO
In short: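 Well-watered 4-week-old Col-0 plants on soil (8-h light/16-h dark) were sprayed with 50 µM test compound plus 0.02% Tween-20; DMSO control. Plants were returned to the chamber for 3 h. Equal-sized rosette leaves were then detached and weighed in air every 5 min for the first hour and every 10 min for the second. Loss is expressed as % of initial fresh weight; n = 4, standard error.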

[3] = tested on: reconstructed ABA signaling pathway (PYR1+HAB1+SnRK2.6+ABF2), RD29b-luciferase reporter; test: Protoplast transactivation assay; type: cell-based, Arabidopsis thaliana; conditions: snrk2.2/2.3/2.6 protoplasts transfected with PYR1, HAB1, SnRK2.6, ABF2; 5 μM AM1
In short: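 Protoplasts came from 4-week-old pRD29b-LUC plants (snrk2.2/2.3/2.6 background) grown on soil pellets under 8-h light/16-h dark. They were transfected with PYR1, HAB1, SnRK2.6 and ABF2, or the same set without PYR1. Cells were treated with 5 µM test compound; DMSO control. RD29b-driven luciferase was measured.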

[4] = tested on: Arabidopsis seeds (Col-0 and pyr1;pyl1;pyl4); test: Seed germination assay; type: in vivo, Arabidopsis thaliana; conditions: 1 μM
In short: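 Col-0 and pyr1;pyl1;pyl4 seeds were stratified 4 days, then sown on half-strength MS (1% sucrose) containing 1 µM test compound or (+)-ABA; DMSO control. Plates were kept at 22 °C under long day, 15 seeds per plate and 4 plates per chemical. Germination was defined as expanded green cotyledons and counted 4 days after triple-mutant germination; mean ± SD.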

[5] = tested on: HAB1 PP2C with PYR/PYL receptors; test: HAB1 phosphatase activity assay; type: biochemical, Arabidopsis thaliana; conditions: 10 μM; PYR1 and PYL1-10
[6] = tested on: Arabidopsis seedlings transcriptome; test: RNA-seq transcriptome profiling of seedlings; type: in vivo, Arabidopsis thaliana; conditions: 50 μM, FDR < 0.05
In short: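 Ten-day-old Col-0 seedlings on half-strength MS were exposed for 6 h to 50 µM test compound or (+)-ABA, or 0.05% DMSO. Duplicate biological replicates were sequenced on Illumina HiSeq2000 (10 M reads/sample, mean length >49 bp). Fold-change versus DMSO was log2-transformed; Spearman correlations were computed between samples. Differential genes were called by SAM analysis.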

[7] = Stability measurement under UV light; type: physicochemical; conditions: water exposed to UV light (8 W)
In short: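 Test compound and ABA, each 100 µM in pure water, were exposed in aliquots to an 8 W UV lamp in a safety hood. Aliquots were withdrawn at set time points for LC-MS. Amounts were quantified from peak areas, and half-life was calculated from peak disappearance.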

activation of RD29b-luciferase reporter [3]: efficiently activate
half-life at 100 μM [7]: 24 min
Compound: CC1=CC(=O)CC(C)(C)[C@@]1(O)/C=C/C(C)=C\C(=O)O [ABA, Abscisic acid]
activation of six ABA-inducible genes ([1]; pyr1/pyl1/pyl4 triple mutant plants): much reduced, but remained inducible
activation of six ABA-inducible genes ([1]; wild-type plants): dramatically activated
water loss of rosette leaves [2]: decreased
inhibition of seed germination ([4]; pyr1/pyl1/pyl4 triple mutant): completely abolished
inhibition of seed germination ([4]; wild-type Col-0 seeds): inhibit germination
receptor-mediated inhibition of HAB1 PP2C activity [5]: inhibited by all receptor subtypes tested
number of genes induced (up- or down-regulated) vs DMSO [6]: 4 529 genes
